Bioassay records deposited in PubChem BioAssay by several laboratories.
Only a selection was taken, and hits are over-represented in it overall.
Lmaj promast: Leishmania major promastigote growth inhibition, primary screen | Leishmania major promastigotes, resazurin fluorescence viability | inhibition, % at 10 µM | actives 9% (n = 200,000) | AID 1063, 2008; in the data active = inhibition above about 50%;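 also: promastigotes grown with compound for 44 hours at 28 °C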
MPTP block: mitochondrial permeability transition pore inhibitors, primary screen, biochemical, isolated mouse mitochondria, absorbance. Ca2+ swelling absorbance, 30 min. inhibition, % at 10 µM. actives 1.4% (n = 360,000);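 active = inhibition of 50% or more, scaled per plate between neutral and stimulator controls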;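 also: 0% = DMSO wells given calcium and 100% = 1 mM EGTA wells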
DTT redox prof: compounds producing H2O2 with reducing agent – biochemical, NIH compound library profiling, artefact control for MLSCN library redox annotation, primary screen | DTT-dependent redox cycling H2O2, phenol red/HRP absorbance; 100% = 100 µM peroxide control, 0% = buffer | activation, % at 10 µM | actives 0.03% (n = 200,000) | AID 878, 2007;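 active = activation of at least 50% relative to the plate's high and low controls in the primary single-dose screen; inactive = activation below 50%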;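 also: compound incubated with DTT at 0.8 mM final as the reducing agent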
Hep lipid drop: inhibitors of hepatocyte lipid droplet formation, primary screen, imaging, high-throughput imaging, BODIPY stain; AID 1656, 2009; inhibition, % at 6.5 µM; AML12 mouse hepatocytes, oleate lipid droplets; actives 0.4% (n = 240,000);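 active = lipid droplet intensity inhibited by at least 50%, with more than 500 cells counted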
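material = mouse AML12 hepatocyte cell line, fixed after treatment | also added = 100 µM oleic acid challenge | doses = compound at 6.5 µM only | schedule = overnight exposure | technique = Image-based BODIPY and DAPI two-channel analysis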
T cruzi repl: inhibitors of intracellular T. cruzi growth, primary screen, luminescence, NIH3T3 host cells | T. cruzi beta-gal in NIH3T3, 90 h | inhibition, % (no concentration beside the values) | actives 1.4% (n = 300,000) | AID 1885, 2009;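 active = mean inhibition across valid replicates above about 55%, limit read from the data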;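 also: signal also drops with host cell toxicity which is not excluded here; 0% = plate median of DMSO wells and 100% = zero luminescence signal; higher percent means less beta-gal luminescence so fewer parasites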
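System: NIH/3T3 fibroblasts plus reporter T. cruzi. Medium: DMEM plus 2% FBS. Probe or stimulus: 5000 reporter trypomastigotes per well. Compound: single 50 nL compound addition per well in DMSO. Incubation: co-culture of at least 90 h after 3 h attachment. Detection: GalScreen β-gal luminescence, detergent lysis, 60 min. Evaluation: parasite load inhibition, %.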
Rh123 counter: fluorescence retest of MPTP screen hits in isolated mitochondria, single concentration | actives 78% (n = 5,000) | membrane potential, Rhodamine 123 fluorescence | inhibition, % at 10 µM | shares compounds with MPTP block; in the data active = inhibition above about 22%;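 also: 0% = DMSO vehicle and 100% = positive control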
MPTP swell DR: mitochondrial permeability transition pore inhibitors, dose response, biochemical, absorbance, uHTS hits; shares compounds with MPTP block; isolated mitochondria swelling; IC50, µM; actives 58% (n = 780); AID 651561, 2012; in the data active = IC50 below about 20 µM
MPTP cs DR: fluorescent counter-screen in isolated mitochondria, dose response, counter-screen for MPTP inhibitor project, biochemical, fluorescence, uHTS hits; shares compounds with MPTP block; isolated mitochondria counterscreen, fluorescence read-out; IC50, µM; actives 49% (n = 780); in the data active = IC50 below about 80 µM
* hit, by the source's call; i = inactive; x = not tested or not shown; ! = a repeat was not active.

SMILES	Lmaj promast	MPTP block	DTT redox prof	Hep lipid drop	T cruzi repl	Rh123 counter	others
COc1ccc(OC)c(N/C=C/C(=O)c2ccccc2)c1	x	1	x	2	-10	x
CN(C)CCCN(C(=O)c1ccc(S(=O)(=O)N2CCCC2)cc1)c1nc2c(F)cc(F)cc2s1	x	20	x	x	47	x
Cc1ccccc1C(=O)NC1CCN(CC(=O)NCc2ccccc2)CC1	x	0	x	-1	17	x
Cc1ccc(NC(=S)NC(C)CCc2ccccc2)cc1C (stereo not drawn)	90*	86*	-1	-24	29	97*
CCCCON1C(=O)c2cccc3cccc(c23)C1=O	x	0	x	-1	-20	x
Cc1cc([N+](=O)[O-])ccc1NC(=O)CCC(=O)N1CCCCCC1	x	1	x	7	-3	x
COc1cc(/C=C2\SC(=O)N(CCN)C2=O)ccc1OS(=O)(=O)c1cc(C)ccc1C	100*	82*	-2	-20	47	-24	MPTP swell DR=7.5*;MPTP cs DR=29*
N#Cc1c(N)nc(Sc2ccc(Cl)cc2)c(C#N)c1-c1ccccc1Cl	x	76*	x	6	47	56*
CCOc1ccc(S(=O)(=O)N(C)c2ccc(OCC(=O)Nc3nc4ccccc4s3)cc2)cc1	33	96*	0	-6	-34	80*
Cc1ccc(OCC(=O)c2cc(C)n(Cc3cccs3)c2C)c([N+](=O)[O-])n1	19	76*	0	-28	19	67*
Cc1ccc(Cl)cc1NC(=S)NCc1cccn1C	51*	64*	0	-21	-11	47*
COc1cc(CNCCNC(=O)c2nonc2N)ccc1OCc1ccc(Cl)cc1	98*	83*	0	-18	17	28*
Cc1ccc(C(C)C)c(OCC(=O)Nc2ccccc2N2CCN(C)CC2)c1	60*	83*	2	-56	32	-7	MPTP swell DR=i;MPTP cs DR=>80
O=C(Nc1ccc(Cl)cc1)Nc1nnc(SCc2ccccc2)s1	-4	86*	0	23	-14	89*
Cc1cccc(OCC(=O)Nc2ccncc2)c1	x	21	x	x	-16	x
CCNC(=O)COc1ccc(/C=C2\COc3ccccc3C2=O)cc1OC	x	0	x	-4	-28	x
Cc1cc(Br)ccc1NC(=O)CN(C)C(=O)c1cc([N+](=O)[O-])ccc1N1CCOCC1	x	0	x	x	9	x
CC(C)CCNC(=S)Nc1ccc(Br)cc1	30	100*	0	8	9	88*
CCN(CC)C1CCCCC1NS(=O)(=O)c1ccc(Cl)cc1 (stereo not drawn)	-5	-2	0	-14	-2	x
CC1=CC(C)(C)N2C(=O)C(=Nc3ccc(O)cc3)c3cccc1c32	x	12	x	-5	12	x
O=C(NCc1cccnc1)C1Cc2c(-c3ccc(Cl)cc3)ccnc2O1 (stereo not drawn)	x	-1	x	x	x	x
S=C(NCCc1ccccc1)Nc1cccc2cnccc12	-7	86*	0	0	-8	85*
CC(=O)c1c(C)[nH]c(C(=O)N(C)C(c2ccccc2)c2ccccc2)c1C	24	-1	0	13	11	x
O=C(Nc1ccc2c(c1)OCO2)c1cc(C2CCCN(C(=O)CCc3ccccc3)C2)on1 (stereo not drawn)	x	-1	x	x	x	x
CCOc1ccc(-n2c(C)cc(/C=C3/C(=N)N4C(=NC3=O)SN=C4S(C)(=O)=O)c2C)cc1	-3	76*	0	-2	-4	28*
SMILES	Lmaj promast	MPTP block	DTT redox prof	Hep lipid drop	T cruzi repl	Rh123 counter	others
Cc1sc2ccccc2[n+]1CCC(C)S(=O)(=O)[O-] (stereo not drawn)	-4	0	3	x	-1	x
Cc1snc(S(=O)(=O)/C(C#N)=N/Nc2cccc(C(F)(F)F)c2)c1C#N	-9	104*	0	9	1	90*
Cc1ccc(OCCSc2nc3ncnc(N)c3[nH]2)cc1	9	0	-3	9	8	x
O=C1OC(c2ccccc2)(c2cc(Br)ccc2O)c2ccccc21 (stereo not drawn)	x	76*	x	x	x	97*
Cc1cc(C)c2nc(Nc3nc(-c4ccccc4)cc(=O)[nH]3)nc(C)c2c1	x	2	x	6	25	x
Nc1cc(S(=O)(=O)Nc2cc(Cl)ccc2Cl)ccc1N1CCOCC1	x	61*	x	-9	9	18	MPTP swell DR=i;MPTP cs DR=55*
Cc1ccc(SCCNC(=S)Nc2ccc(C)c(C)c2)cc1	9	72*	2	x	-12	91*
O=C(Nc1ccc(Oc2ccccc2)cc1)c1csc([C@H]2C[C@H](O)[C@@H](CO)O2)n1	x	81*	x	x	x	74*
COc1cc(-c2coc3c(C(=O)NCc4ccc(OC)c(OC)c4)cccc23)ccc1O	x	73*	x	x	x	58*
NS(=O)(=O)c1ccc(NS(=O)(=O)c2ccc(NC(=S)Nc3ccccc3)cc2)cc1	-3	2	1	-6	-6	x
Cc1ccc(NC(=O)CN2CC(C)SC2=NC2CCCCC2)cc1 (stereo not drawn)	5	52*!	2	-12	x	-12	MPTP swell DR=13*;MPTP cs DR=>80
O=S(=O)(c1ccc(NC(=S)NC23CC4CC(CC(C4)C2)C3)cc1)N1CCCCC1	x	90*	x	x	x	61*
COc1ccc(-n2nc(C(=O)c3cccs3)cc(-c3nc4ccccc4[nH]3)c2=N)cc1	99*	78*	2	-18	73*	-4
CN1CCN(c2ccccc2NC(=O)COc2ccc(Cl)cc2)CC1	x	-1	x	-9	16	x
CC(C)(C)n1ncc2c(=O)n(Cc3cccc(Cn4cnc5c(cnn5C(C)(C)C)c4=O)c3F)cnc21	x	95*	x	x	x	87*
COc1ccc(CCNC(=O)c2ccc3nc(N4CCCCC4)sc3c2)cc1OC	x	-3	x	-2	7	x
Oc1ccc(Br)cc1/C=N/n1cnc2ccccc21	43	74*	0	x	1	67*
C/C(CC(=O)Nc1cc(Cl)ccc1Cl)=N\NC(N)=S	-2	-2	3	x	-4	x
CCC(=O)/C=C1/Sc2ccc(OC)cc2N1CCO	-7	-1	-1	20	-16	x
Cc1ccc(C(=O)NNC(=S)Nc2cccc(Cl)c2Cl)cc1[N+](=O)[O-]	-3	103*	0	11	-18	85*
Cc1ccc(/C(=N/Nc2nc3ccccc3s2)C2=C(O)c3ccccc3C2=O)cc1	2	90*	0	19	2	71*
O=C(Nc1nnc(C(F)(F)F)s1)C1COc2ccccc2O1 (stereo not drawn)	0	84*	-2	-8	-6	78*
CCOC(=O)CN1C(=O)C(=O)N(Cc2ccccc2F)C1=O	x	0	x	x	-9	x
